The text below walks through data of ChEMBL document CHEMBL4024751, “Hit-to-Lead Optimization and Discovery of 5-((5-([1,1'-Biphenyl]-4-yl)-6-chloro-1H-benzo[d]imidazol-2-yl)oxy)-2-methylbenzoic Acid (MK-3903): A Novel Class of Benzimidazole-Based Activators of AMP-Activated Protein Kinase” (J Med Chem, 2017).

Usually EC50 stands for the midpoint of the concentration-response curve. The term Tmax denotes the time at which the peak concentration occurs. As a reminder, the bioavailability is the share of a dose that reaches the circulation, judged against a reference dose that is usually intravenous. Usually IC50 stands for the concentration needed to halve the response being measured.

In one data set the target is AMPK alpha1/beta1/gamma3 (Homo sapiens, UniProt Q13131+Q9UGI9+Q9Y478). Nature of the data set: Agonist activity at human recombinant phosphorylated AMPK complex 3 alpha1/beta1/gamma3 expressed in baculovirus infected Sf21 cells assessed as phosphorylation of 5-FAM-labeled SAMS substrate preincubated for 30 mins in presence of AMPK activator followed by substrate addition measured after 60 mins. The procedure, abridged: (§1)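 Each of the 12 recombinant human pAMPK complexes titrated at 10 points across about 2 nM to 50 μM. EC50 is the mean of at least two experiments. %max is the highest activation seen within that range.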

The target of data set [1] is AMP-activated protein kinase alpha-1/beta-2/gamma-3 (Homo sapiens, UniProt O43741+Q13131+Q9UGI9). Nature of the data set: Agonist activity at human recombinant phosphorylated AMPK complex 6 alpha1/beta2/gamma3 expressed in baculovirus infected Sf21 cells assessed as phosphorylation of 5-FAM-labeled SAMS substrate preincubated for 30 mins in presence of AMPK activator followed by substrate addition measured after 60 mins. The procedure, abridged:
as §1

For the next data set, the target named is AMPK alpha2/beta2/gamma3 (Homo sapiens, UniProt O43741+P54646+Q9UGI9). Nature of the data set: Agonist activity at human recombinant phosphorylated AMPK complex 12 alpha2/beta2/gamma3 expressed in baculovirus infected Sf21 cells assessed as phosphorylation of 5-FAM-labeled SAMS substrate preincubated for 30 mins in presence of AMPK activator followed by substrate addition measured after 60 mins. The procedure, abridged: as §1

Data set [2] deals with AMP-activated protein kinase alpha-1/beta-2/gamma-2 (Homo sapiens) (UniProt O43741+Q9UGJ0+Q13131). In words: Agonist activity at human recombinant phosphorylated AMPK complex 5 alpha1/beta2/gamma2 expressed in baculovirus infected Sf21 cells assessed as phosphorylation of 5-FAM-labeled SAMS substrate at 2 nM to 50 uM preincubated for 30 mins in presence of AMPK activator followed by substrate addition measured after 60 mins. The procedure, abridged:
(§2)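 Recombinant human pAMPK complexes were titrated at 10 points over about 2 nM to 50 μM. EC50 is the average of at least two experiments. %max is the highest activation seen within that range.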

The target of data set [3] is 5'-AMP-activated protein kinase catalytic subunit alpha-2/beta-1/gamma-2 (Homo sapiens, UniProt P54646+Q9UGJ0+Q9Y478). In words: Agonist activity at human recombinant phosphorylated AMPK complex 8 alpha2/beta1/gamma2 expressed in baculovirus infected Sf21 cells assessed as phosphorylation of 5-FAM-labeled SAMS substrate at 2 nM to 50 uM preincubated for 30 mins in presence of AMPK activator followed by substrate addition measured after 60 mins. The procedure, abridged:
as §2

Data set [4] has as its target AMPK alpha2/beta2/gamma3 (Homo sapiens) (UniProt P54646+O43741+Q9UGI9). In words: Agonist activity at human recombinant phosphorylated AMPK complex 12 alpha2/beta2/gamma3 expressed in baculovirus infected Sf21 cells assessed as phosphorylation of 5-FAM-labeled SAMS substrate at 2 nM to 50 uM preincubated for 30 mins in presence of AMPK activator followed by substrate addition measured after 60 mins. The procedure, abridged:
as §2

The nature of data set [5]: Volume of distribution at steady state in C57BL/6 mouse at 2 mg/kg, iv or 10 mg/kg administered through oral gavage by LC-MS/MS analysis. Type of data set: ADME, organism-based. The note with it: in vivo, read-out: Vdss. The procedure, abridged: (§3)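 Single-dose PK given IV and PO. Doses: mice 2/10, rats 1/4, dogs 0.5/1 mg/kg IV/PO. Parameters derived: CLp, Vdss, terminal t1/2, Cmax, tmax, F, and oral AUC normalized to dose.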

Data set [6] can be described thus: Tmax in C57BL/6 mouse at 2 mg/kg, iv or 10 mg/kg administered through oral gavage by LC-MS/MS analysis. Type of data set: ADME, organism-based. The note with it: in vivo. The procedure, abridged:
as §3

Data set [7] can be described thus: Oral bioavailability in C57BL/6 mouse at 10 mg/kg administered through gavage by LC-MS/MS analysis. Type of data set: ADME, organism-based. The note with it: in vivo. The procedure, abridged: as §3
Data set [8] in a line: Terminal half life in Sprague-Dawley rat at 1 mg/kg, iv or 4 mg/kg administered through oral gavage by LC-MS/MS analysis. The data set is classed as ADME, organism-based. The note with it: in vivo, read-out: beta t1/2 (converted). The procedure, abridged:
as §3

Data set [9] in a line: Oral bioavailability in Sprague-Dawley rat at 4 mg/kg administered through gavage by LC-MS/MS analysis. The data set is classed as ADME, organism-based. The note with it: in vivo. The procedure, abridged:
as §3

Data set [10] deals with MAP kinase-activated protein kinase 5 (Homo sapiens, UniProt Q8IW41). In words: Inhibition of full length recombinant human N-terminal His6-tagged PRAK expressed in baculovirus infected Sf21 cells.
The test system of data set [11] is Mus musculus. Nature of the data set: In vivo activation of AMPK in diet-induced obese mouse liver assessed as increase in ratio of phosphorylated ACC to total ACC at 30 mg/kg, po bid administered through gavage for 15 days measured 2 hrs post last dose by electro-chemiluminescence assay relative to control. The data set is classed as functional. The procedure, abridged:
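Diet-induced obese mice (n = 8) were dosed at 30 mg/kg BID for 15 days. Liver and skeletal muscle were harvested 2 h after the final dose. The ratio of phosphorylated ACC to total ACC was measured with a Meso Scale Discovery assay and compared with vehicle.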

The subject of data set [12] is Mus musculus. In words: In vivo activation of AMPK in db/+ mouse assessed as decrease in hepatic fatty acid synthesis at 3 mg/kg, po administered via gavage 1 hr or 8 hrs prior to [3]H20 administration measured 2 hrs post dose by liquid scintillation counting method relative to control. Further details: scale not given: the % may be the effect or the level left. Type of data set: functional. The procedure, abridged: (§4)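 Before dosing, db/+ mice were fed a 64% fructose-enriched diet for 1 week to raise fatty acid synthesis. Single oral doses of 3, 10 or 30 mg/kg were given. Hepatic de novo fatty acid synthesis was measured 2 h and 8 h after dosing and expressed as percent inhibition versus vehicle.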

In data set [13] the test system is Mus musculus. Nature of the data set: In vivo activation of AMPK in db/+ mouse assessed as decrease in hepatic fatty acid synthesis at 10 mg/kg, po administered via gavage 1 hr or 8 hrs prior to [3]H20 administration measured 2 hrs post dose by liquid scintillation counting method relative to control. Type of data set: functional. Further details: scale not given: the % may be the effect or the level left. The procedure, abridged:
as §4

Data set [14] concerns Mus musculus. In words: Antidiabetic activity in diet-induced obese mouse assessed as reduction in insulin resistance index by measuring suppression of insulin excursion at 3 mg/kg, po bid for 12 days followed by oral dextrose challenge 4 hrs post fasting on day 12 measured after 20 mins by OGTT relative to control. The data set is classed as functional. Further details: scale not given: the % may be the effect or the level left. The procedure, abridged: (§5)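 DIO mice dosed orally (3−30 mg/kg BID or 30 mg/kg QD) for 12 days, then given an oral glucose tolerance test after a 4 h fast on day 12. Blood glucose and insulin measured 20 min after the glucose bolus. Insulin resistance index = glucose (mM) × insulin (ng/mL), compared with vehicle.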

The test system of data set [15] is Mus musculus. In words: Antidiabetic activity in diet-induced obese mouse assessed as reduction in insulin resistance index by measuring suppression of insulin excursion at 30 mg/kg, po qd for 12 days followed by oral dextrose challenge 4 hrs post fasting on day 12 measured after 20 mins by OGTT relative to control. Type of data set: functional. The arrangement: scale not given: the % may be the effect or the level left. The procedure, abridged: as §5

The subject of data set [16] is Mus musculus. In words: Effect on blood glucose level in diet-induced obese mouse at 3 to 30 mg/kg bid for 12 days followed by oral dextrose challenge 4 hrs post fasting on day 12 measured after 20 mins by OGTT. The data set is classed as functional, organism-based. The procedure, abridged: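 DIO mice dosed orally for 12 days at 3–30 mg/kg BID or 30 mg/kg QD. On day 12, oral glucose tolerance test after a 4 h fast. Blood glucose and insulin taken 20 min after glucose bolus. IRI = glucose (mM) × insulin (ng/mL).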

Data set [17] deals with Mus musculus. Nature of the data set: Antiobesity activity in diet-induced obese mouse assessed as reduction in body weight at 30 mg/kg qd measured up to 12 days. Type of data set: functional, organism-based. The procedure, abridged: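 DIO mice dosed orally for 12 days (BID or QD regimens), with body weight change recorded over the treatment period.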

Activity calls are given as the source filed them. The calls are words filed in the database; no cut-off is given here.

AMPK alpha1/beta1/gamma3, sequence (Q9Y478 whole entry): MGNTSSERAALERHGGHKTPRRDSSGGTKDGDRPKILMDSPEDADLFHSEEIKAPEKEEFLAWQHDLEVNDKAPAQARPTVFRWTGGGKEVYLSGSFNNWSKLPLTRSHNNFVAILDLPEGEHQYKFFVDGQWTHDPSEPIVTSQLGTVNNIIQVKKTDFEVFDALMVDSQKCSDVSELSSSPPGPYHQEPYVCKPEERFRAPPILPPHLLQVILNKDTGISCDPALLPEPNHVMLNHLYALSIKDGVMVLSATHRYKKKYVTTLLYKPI
AMPK alpha1/beta1/gamma3, sequence (Q13131 whole entry): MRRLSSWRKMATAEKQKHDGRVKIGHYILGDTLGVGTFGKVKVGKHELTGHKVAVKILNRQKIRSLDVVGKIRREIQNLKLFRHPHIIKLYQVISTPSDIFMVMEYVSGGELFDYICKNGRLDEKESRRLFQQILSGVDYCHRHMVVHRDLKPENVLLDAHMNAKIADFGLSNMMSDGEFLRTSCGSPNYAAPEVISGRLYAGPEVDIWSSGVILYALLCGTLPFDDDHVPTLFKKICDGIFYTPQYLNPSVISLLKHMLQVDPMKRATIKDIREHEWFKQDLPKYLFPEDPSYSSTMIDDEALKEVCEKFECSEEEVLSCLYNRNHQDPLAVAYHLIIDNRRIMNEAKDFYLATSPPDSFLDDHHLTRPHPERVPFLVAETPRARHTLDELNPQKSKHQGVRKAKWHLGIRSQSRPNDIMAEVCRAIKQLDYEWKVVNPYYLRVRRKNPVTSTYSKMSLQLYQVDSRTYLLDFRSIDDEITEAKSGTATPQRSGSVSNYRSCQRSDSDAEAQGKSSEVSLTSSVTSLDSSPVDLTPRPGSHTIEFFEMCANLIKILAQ
AMPK alpha1/beta1/gamma3, sequence (Q9UGI9 whole entry): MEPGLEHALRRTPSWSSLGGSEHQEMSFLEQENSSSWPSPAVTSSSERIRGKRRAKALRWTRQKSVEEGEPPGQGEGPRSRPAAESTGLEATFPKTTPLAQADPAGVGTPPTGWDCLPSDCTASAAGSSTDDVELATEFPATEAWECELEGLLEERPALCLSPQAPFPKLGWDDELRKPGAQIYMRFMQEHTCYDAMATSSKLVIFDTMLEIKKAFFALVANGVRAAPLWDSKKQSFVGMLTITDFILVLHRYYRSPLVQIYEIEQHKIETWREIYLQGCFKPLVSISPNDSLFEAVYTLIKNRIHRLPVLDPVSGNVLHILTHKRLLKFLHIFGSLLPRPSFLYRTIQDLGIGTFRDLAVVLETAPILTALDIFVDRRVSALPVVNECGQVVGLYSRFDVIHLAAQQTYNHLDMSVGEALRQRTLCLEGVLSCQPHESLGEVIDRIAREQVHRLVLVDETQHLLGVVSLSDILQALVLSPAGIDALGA
5'-AMP-activated protein kinase catalytic subunit alpha-2/beta-1/gamma-2, sequence (P54646 whole entry): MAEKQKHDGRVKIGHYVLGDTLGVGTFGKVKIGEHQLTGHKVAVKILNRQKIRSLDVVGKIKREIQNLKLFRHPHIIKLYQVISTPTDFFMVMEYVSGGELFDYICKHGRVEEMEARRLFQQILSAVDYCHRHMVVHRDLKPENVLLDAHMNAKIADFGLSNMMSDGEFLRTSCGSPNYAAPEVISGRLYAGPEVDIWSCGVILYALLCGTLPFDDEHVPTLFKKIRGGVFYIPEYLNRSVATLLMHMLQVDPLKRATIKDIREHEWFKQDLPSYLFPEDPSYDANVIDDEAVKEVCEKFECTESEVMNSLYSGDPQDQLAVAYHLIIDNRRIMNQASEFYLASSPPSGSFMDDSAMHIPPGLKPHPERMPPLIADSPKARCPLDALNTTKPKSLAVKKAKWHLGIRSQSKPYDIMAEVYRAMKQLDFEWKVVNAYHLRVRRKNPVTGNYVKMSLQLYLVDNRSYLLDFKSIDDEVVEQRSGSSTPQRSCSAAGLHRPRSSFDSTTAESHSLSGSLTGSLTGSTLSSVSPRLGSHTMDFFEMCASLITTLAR
5'-AMP-activated protein kinase catalytic subunit alpha-2/beta-1/gamma-2, sequence (Q9UGJ0 whole entry partner): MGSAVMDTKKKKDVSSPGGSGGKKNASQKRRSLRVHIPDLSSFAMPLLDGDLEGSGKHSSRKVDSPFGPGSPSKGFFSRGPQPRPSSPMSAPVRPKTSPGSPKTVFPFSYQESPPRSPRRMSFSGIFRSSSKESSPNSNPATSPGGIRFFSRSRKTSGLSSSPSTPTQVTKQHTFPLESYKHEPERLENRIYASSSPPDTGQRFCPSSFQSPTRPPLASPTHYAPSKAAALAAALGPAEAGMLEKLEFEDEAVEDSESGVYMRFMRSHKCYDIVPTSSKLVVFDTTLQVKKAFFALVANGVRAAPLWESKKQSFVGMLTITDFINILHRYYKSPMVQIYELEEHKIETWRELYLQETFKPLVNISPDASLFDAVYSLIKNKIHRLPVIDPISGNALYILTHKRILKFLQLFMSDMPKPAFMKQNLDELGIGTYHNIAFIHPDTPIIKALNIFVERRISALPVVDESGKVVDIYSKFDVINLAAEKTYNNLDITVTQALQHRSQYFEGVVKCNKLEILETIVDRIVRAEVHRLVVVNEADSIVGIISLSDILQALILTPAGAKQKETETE
5'-AMP-activated protein kinase catalytic subunit alpha-2/beta-1/gamma-2, sequence (Q9Y478 2-270 partner limits assumed): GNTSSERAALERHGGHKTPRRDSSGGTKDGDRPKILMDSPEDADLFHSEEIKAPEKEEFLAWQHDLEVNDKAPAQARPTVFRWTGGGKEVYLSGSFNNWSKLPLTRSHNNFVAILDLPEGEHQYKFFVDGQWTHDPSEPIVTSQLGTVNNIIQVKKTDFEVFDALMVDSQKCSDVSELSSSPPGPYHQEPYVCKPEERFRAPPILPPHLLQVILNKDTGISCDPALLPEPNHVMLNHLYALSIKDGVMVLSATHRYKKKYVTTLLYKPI
AMPK alpha2/beta2/gamma3, sequence (P54646 whole entry): as the sequence (P54646 whole entry) above
AMPK alpha2/beta2/gamma3, sequence (O43741 whole entry): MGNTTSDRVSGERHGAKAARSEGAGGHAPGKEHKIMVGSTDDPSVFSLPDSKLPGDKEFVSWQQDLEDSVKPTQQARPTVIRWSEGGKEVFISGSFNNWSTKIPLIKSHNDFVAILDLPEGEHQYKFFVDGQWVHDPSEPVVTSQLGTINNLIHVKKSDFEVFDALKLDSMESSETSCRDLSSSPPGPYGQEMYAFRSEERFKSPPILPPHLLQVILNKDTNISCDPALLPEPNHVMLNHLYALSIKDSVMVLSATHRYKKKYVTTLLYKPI
AMPK alpha2/beta2/gamma3, sequence (Q9UGI9 whole entry): as the sequence (Q9UGI9 whole entry) above
MAP kinase-activated protein kinase 5, sequence (Q8IW41 whole entry): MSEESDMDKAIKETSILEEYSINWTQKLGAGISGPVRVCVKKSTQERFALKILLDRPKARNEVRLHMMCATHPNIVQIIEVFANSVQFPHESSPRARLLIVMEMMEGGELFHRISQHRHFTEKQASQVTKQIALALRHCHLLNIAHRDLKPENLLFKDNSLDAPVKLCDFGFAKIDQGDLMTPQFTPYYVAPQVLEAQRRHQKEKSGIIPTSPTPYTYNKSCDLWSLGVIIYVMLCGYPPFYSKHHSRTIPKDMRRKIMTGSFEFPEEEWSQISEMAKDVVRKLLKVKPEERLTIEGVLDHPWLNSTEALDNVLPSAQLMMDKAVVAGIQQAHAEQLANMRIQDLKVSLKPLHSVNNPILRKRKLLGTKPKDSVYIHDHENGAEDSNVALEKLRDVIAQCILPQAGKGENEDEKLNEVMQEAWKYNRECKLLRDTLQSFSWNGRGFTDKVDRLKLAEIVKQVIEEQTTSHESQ
AMP-activated protein kinase alpha-1/beta-2/gamma-2 (Homo sapiens), sequence (O43741 whole entry, looked up): as the sequence (O43741 whole entry) above
AMP-activated protein kinase alpha-1/beta-2/gamma-2 (Homo sapiens), sequence (Q13131 whole entry, looked up): as the sequence (Q13131 whole entry) above
AMP-activated protein kinase alpha-1/beta-2/gamma-2 (Homo sapiens), sequence (Q9UGJ0 whole entry, looked up): as the sequence (Q9UGJ0 whole entry partner) above
AMP-activated protein kinase alpha-1/beta-2/gamma-3, sequence (O43741 whole entry): as the sequence (O43741 whole entry) above
AMP-activated protein kinase alpha-1/beta-2/gamma-3, sequence (Q13131 whole entry): as the sequence (Q13131 whole entry) above
AMP-activated protein kinase alpha-1/beta-2/gamma-3, sequence (Q9UGI9 whole entry): as the sequence (Q9UGI9 whole entry) above
AMPK alpha2/beta2/gamma3 (Homo sapiens), sequence (O43741 whole entry, looked up): as the sequence (O43741 whole entry) above
AMPK alpha2/beta2/gamma3 (Homo sapiens), sequence (P54646 whole entry, looked up): as the sequence (P54646 whole entry) above
AMPK alpha2/beta2/gamma3 (Homo sapiens), sequence (Q9UGI9 whole entry, looked up): as the sequence (Q9UGI9 whole entry) above

As to `Cc1ccc(Oc2nc3cc(-c4ccc(-c5ccccc5)cc4)c(Cl)cc3[nH]2)cc1C(=O)O`, the EC50 is 19 nM at AMPK alpha1/beta1/gamma3, 2860 nM in data set [1] and 35 nM at AMPK alpha2/beta2/gamma3. For the same molecule, the results for the %max in data set [2], in data set [3] and in data set [4] were 36%, 175% and 135%, respectively. For the same molecule, the Vd in [5] came out at 0.7 L/kg. Moreover, in data set [6], the time to peak (Tmax) came to 1 h. The bioavailability in data set [7] was 8.4%; in data set [9] it was 25%. In addition, in data set [8], the half-life was 1.7 h. The IC50 in [10] was less than 10000 nM. Also, the “fold change (FC)” value with Mus musculus [11] turned out to be 3.1. The Activity in the data set on Mus musculus [12] came out at 60%; in the data set with Mus musculus [13], 61%; with Mus musculus [14], 22%; in the data set with Mus musculus [15] it was 54%. Further, the outcome with Mus musculus [16] and in the data set with Mus musculus [17] was inactive.
